From ChEMBL document CHEMBL3244279, “Synthesis and pharmacological evaluation of a clofibrate-related tricyclic spirolactone, 5-chloro-4',5-dihydrospiro[benzofuran-2(3H),3'(2'H)-furan]-2'-one” (J Med Chem, 1978)
The source made the active and inactive calls. No cut-off for these calls is given here.

Legend:
Rattus norvegicus [1] = assay: Antilipidemic activity in 48-hrs starved normal Sprague-Dawley rat model assessed as plasma cholesterol level at 0.124 mmol/kg, po (reference value: 88.7 +/- 6.9 mg/dL); format: functional
Rattus norvegicus [2] = assay: Antilipidemic activity in 48-hrs starved normal Sprague-Dawley rat model assessed as plasma triglyceride level at 0.124 mmol/kg, po (reference value: 20.8 +/- 5.5 mg/dL); format: functional
Rattus norvegicus [3] = assay: Antilipidemic activity in normal Sprague-Dawley rat assessed at 0.4 mmol/kg, po bid for 7 days; format: functional, organism-based
[4] = Drug metabolism in Sprague-Dawley rat serum assessed as esterase-mediated hydrolysis measured after 5 mins; format: ADME, cell-free
Outline: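 Pooled serum from ether-anesthetized male Sprague-Dawley rats (300–350 g; aortic blood with EDTA). 0.1 mL of 0.05 M ethanolic stock added to 6.0 mL serum, 37 °C with shaking; samples at 0, 5, 10, 30, 60 min extracted into isooctane–EtOH (95:5) with saturated NaCl; loss of parent read at 250 nm.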

[5] = Drug metabolism in Ringer bicarbonate buffer assessed as hydrolysis at pH 7.4 measured after 60 mins; format: physicochemical; conditions: read-out: Drug metabolism
Outline: (§1)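 Nonenzymatic hydrolysis: 0.1 mL of 0.05 M ethanolic stock added to 6.0 mL Ringer bicarbonate buffer, pH 7.4, 37 °C with shaking. Aliquots at 0–60 min extracted into isooctane–EtOH (95:5) with saturated NaCl; disappearance of parent tracked at 250 nm.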

Rattus norvegicus [6] = assay: Antilipidemic activity in sucrose-fed Sprague-Dawley rat assessed as serum triglyceride level at 0.4 mmol/kg, po bid for 7 days measured on day 0 (reference value: 157.1 +/- 77.8 mg/dL); format: functional
Rattus norvegicus [7] = assay: Antilipidemic activity in sucrose-fed Sprague-Dawley rat assessed as serum cholesterol level at 0.4 mmol/kg, po bid for 7 days measured on day 0 (reference value: 69 +/- 9 mg/dL); format: functional
Rattus norvegicus [8] = assay: Antilipidemic activity in sucrose-fed Sprague-Dawley rat assessed as serum cholesterol level at 0.4 mmol/kg, po bid for 7 days measured on day 7 (reference value: 92 +/- 22 mg/dL); format: functional
Rattus norvegicus [9] = assay: Antilipidemic activity in sucrose-fed Sprague-Dawley rat assessed as serum triglyceride level at 0.4 mmol/kg, po bid for 7 days measured on day 7 (reference value: 115.6 +/- 19.4 mg/dL); format: functional
Rattus norvegicus [10] = assay: Modulation of cholesterol level in sucrose-fed Sprague-Dawley rat liver at 0.4 mmol/kg, po bid for 7 days (reference value: 1.81 to 2.17 mg/g); format: functional
Rattus norvegicus [11] = assay: Modulation of triglyceride level in sucrose-fed Sprague-Dawley rat liver at 0.4 mmol/kg, po bid for 7 days (reference value: 7.26 to 8.29 mg/g); format: functional
Rattus norvegicus [12] = assay: Modulation of HMG-CoA reductase activity in sucrose-fed Sprague-Dawley rat liver assessed as mevalonic acid formation using DL-3-hydroxy-3-methylglutaryl-3-14C-CoA as substrate at 0.4 mmol/kg, po bid for 7 days (reference value: 8.27 to 8.3 nmol/mg/hr); format: functional
Rattus norvegicus [13] = assay: Modulation of liver to body weight ratio in sucrose-fed Sprague-Dawley rat at 0.4 mmol/kg, po bid for 7 days (reference value: 3.88 to 4.06%); format: functional
Rattus norvegicus [14] = assay: Modulation of liver weight in sucrose-fed Sprague-Dawley rat at 0.4 mmol/kg, po bid for 7 days (reference value: 11.30 to 13.16 gms); format: functional
Rattus norvegicus [15] = assay: Modulation of liver microsomal protein level in sucrose-fed Sprague-Dawley rat at 0.4 mmol/kg, po bid for 7 days measured per gm of tissue (reference value: 25.0 to 27.2 mg); format: functional
Rattus norvegicus [16] = assay: Modulation of ethylmorphine N-demethylase activity in sucrose-fed Sprague-Dawley rat liver microsomes assessed as formaldehyde formation using ethylmorphine as substrate at 0.4 mmol/kg, po bid for 7 days (reference value: 6.40 to 9.36 nmol/mg/min); format: functional
Rattus norvegicus [17] = assay: Modulation of cytochrome b5 activity in sucrose-fed Sprague-Dawley rat liver microsomes at 0.4 mmol/kg, po bid for 7 days measured per mg of protein (reference value: 0.185 to 0.213 nmol); format: functional
Outline: (§2)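 Sucrose-fed male rats dosed orally 0.4 mmol/kg twice daily for 7 days, controls vehicle; livers taken under ether anesthesia, microsomes prepared. Cytochrome P-450 and b5 estimated by the Kinoshita–Horie procedure, per mg microsomal protein. Mean ± SD, n = 5; Student's t test.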

Rattus norvegicus [18] = assay: Modulation of cytochrome-P450 activity in sucrose-fed Sprague-Dawley rat liver microsomes at 0.4 mmol/kg, po bid for 7 days measured per mg of protein (reference value: 0.477 to 0.593 nmol); format: functional; outline: as §2
Rattus norvegicus [19] = assay: Modulation of NADPH-cytochrome c reductase activity in sucrose-fed Sprague-Dawley rat liver microsomes assessed as cytochrome c reduction at 0.4 mmol/kg, po bid for 7 days (reference value: 202.5 +/- 27.9 nmol/mg/min); format: functional
Rattus norvegicus [20] = assay: Antilipidemic activity in Triton WR-1339-induced hyperlipidemic Sprague-Dawley rat model assessed as plasma cholesterol level at 0.124 mmol/kg, po (reference value: 166 +/- 17.8 mg/dL)
Rattus norvegicus [21] = assay: Antilipidemic activity in Triton WR-1339-induced hyperlipidemic Sprague-Dawley rat model assessed as plasma triglyceride level at 0.124 mmol/kg, po (reference value: 98.5 +/- 16.9 mg/dL)
Rattus norvegicus [22] = assay: Modulation of triglyceride level in sucrose-fed Sprague-Dawley rat liver at 0.4 mmol/kg, po bid for 7 days (reference value: 8.29 +/- 2.24 mg/g); format: functional
Rattus norvegicus [23] = assay: Modulation of HMG-CoA reductase activity in sucrose-fed Sprague-Dawley rat liver assessed as mevalonic acid formation using DL-3-hydroxy-3-methylglutaryl-3-14C-CoA as substrate at 0.4 mmol/kg, po bid for 7 days (reference value: 8.27 +/- 1.18 nmol/mg/hr); format: functional
Rattus norvegicus [24] = assay: Modulation of liver to body weight ratio in sucrose-fed Sprague-Dawley rat at 0.4 mmol/kg, po bid for 7 days (reference value: 4.06 +/- 0.25%); format: functional
Rattus norvegicus [25] = assay: Modulation of liver weight in sucrose-fed Sprague-Dawley rat at 0.4 mmol/kg, po bid for 7 days (reference value: 13.16 +/- 0.61 gms); format: functional
Rattus norvegicus [26] = assay: Modulation of liver microsomal protein level in sucrose-fed Sprague-Dawley rat at 0.4 mmol/kg, po bid for 7 days measured per gm of tissue (reference value: 25.0 +/- 2.5 mg); format: functional
Rattus norvegicus [27] = assay: Modulation of ethylmorphine N-demethylase activity in sucrose-fed Sprague-Dawley rat liver microsomes assessed as formaldehyde formation using ethylmorphine as substrate at 0.4 mmol/kg, po bid for 7 days (reference value: 9.36 +/- 0.50 nmol/mg/min); format: functional
Rattus norvegicus [28] = assay: Modulation of cytochrome b5 activity in sucrose-fed Sprague-Dawley rat liver microsomes at 0.4 mmol/kg, po bid for 7 days measured per mg of protein (reference value: 0.213 +/- 0.032 nmol); format: functional; outline: as §2
Rattus norvegicus [29] = assay: Modulation of cytochrome-P450 activity in sucrose-fed Sprague-Dawley rat liver microsomes at 0.4 mmol/kg, po bid for 7 days measured per mg of protein (reference value: 0.593 +/- 0.059 nmol); format: functional; outline: as §2
Rattus norvegicus [30] = assay: Antilipidemic activity in normal Sprague-Dawley rat assessed as serum cholesterol level at 0.4 mmol/kg, po bid for 7 days (reference value: 59.1 to 81.6 mg/dL); format: functional
Outline: (§3)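 Normal male Sprague-Dawley rats dosed orally twice daily, 0.4 mmol/kg […], for 7 days; controls received vehicle. Serum cholesterol and triglycerides measured at end of treatment; two separate experiments. Mean ± SD, n = 5; Student's t test vs control.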

Rattus norvegicus [31] = assay: Antilipidemic activity in normal Sprague-Dawley rat assessed as serum triglyceride level at 0.4 mmol/kg, po bid for 7 days (reference value: 61.2 to 69.1 mg/dL); format: functional; outline: as §3
Rattus norvegicus [32] = assay: Modulation of cholesterol level in normal Sprague-Dawley rat liver at 0.4 mmol/kg, po bid for 7 days (reference value: 2.73 to 3.28 mg/g); format: functional
Rattus norvegicus [33] = assay: Modulation of triglyceride level in normal Sprague-Dawley rat liver at 0.4 mmol/kg, po bid for 7 days (reference value: 2.73 to 3.36 mg/g); format: functional
Rattus norvegicus [34] = assay: Modulation of HMG-CoA reductase activity in normal Sprague-Dawley rat liver assessed as mevalonic acid formation using DL-3-hydroxy-3-methylglutaryl-3-14C-CoA as substrate at 0.4 mmol/kg, po bid for 7 days (reference value: 49.1 +/- 6.7 nmol/mg/hr); format: functional
Rattus norvegicus [35] = assay: Modulation of liver to body weight ratio in normal Sprague-Dawley rat at 0.4 mmol/kg, po bid for 7 days (reference value: 4.21 to 4.59%); format: functional
Rattus norvegicus [36] = assay: Modulation of liver weight in normal Sprague-Dawley rat at 0.4 mmol/kg, po bid for 7 days (reference value: 6.73 to 8.71 gms); format: functional
Rattus norvegicus [37] = assay: Modulation of liver microsomal protein level in normal Sprague-Dawley rat at 0.4 mmol/kg, po bid for 7 days measured per gm of tissue (reference value: 25.4 to 29.0 mg); format: functional
[38] = Drug metabolism in Sprague-Dawley rat serum assessed as esterase-mediated hydrolysis at 0.05 M measured after 5 mins; format: ADME, cell-free; conditions: read-out: Drug metabolism
[39] = Drug metabolism in Ringer bicarbonate buffer assessed as hydrolysis at 0.05 M at pH 7.4 measured after 60 mins; format: physicochemical; outline: as §1
Rattus norvegicus [40] = assay: Antilipidemic activity in 48-hrs starved normal Sprague-Dawley rat model assessed as plasma cholesterol level at 0.124 mmol/kg, po (reference value: 90.1 +/- 8.8 mg/dL); format: functional
Rattus norvegicus [41] = assay: Antilipidemic activity in 48-hrs starved normal Sprague-Dawley rat model assessed as plasma triglyceride level at 0.124 mmol/kg, po (reference value: 20.9 +/- 11.3 mg/dL); format: functional
Rattus norvegicus [42] = assay: Modulation of cholesterol level in sucrose-fed Sprague-Dawley rat liver at 0.4 mmol/kg, po bid for 7 days (reference value: 2.17 +/- 0.26 mg/g); format: functional
Rattus norvegicus [43] = assay: Antilipidemic activity in Triton WR-1339-induced hyperlipidemic Sprague-Dawley rat model assessed as plasma cholesterol level at 0.124 mmol/kg, po (reference value: 183 +/- 101 mg/dL)
Rattus norvegicus [44] = assay: Antilipidemic activity in Triton WR-1339-induced hyperlipidemic Sprague-Dawley rat model assessed as plasma triglyceride level at 0.124 mmol/kg, po (reference value: 156 +/- 184 mg/dL)

CCOC(=O)C(C)(C)Oc1ccc(Cl)cc1 [CLOFIBRATE]
Activity (Rattus norvegicus [1]): 87 mg/dL
Activity (Rattus norvegicus [2]): 24.1 mg/dL
Activity (Rattus norvegicus [3]): Active
metabolised at 5 min [4]: > 90%
degraded at 1 h [5]: < 20%
Activity (Rattus norvegicus [6]): 153 mg/dL
Activity (Rattus norvegicus [7]): 74 mg/dL
Activity (Rattus norvegicus [8]): 36 mg/dL
Activity (Rattus norvegicus [9]): 50.2 mg/dL
Activity (Rattus norvegicus [10]): 1.76 mg/g
Activity (Rattus norvegicus [11]): 3.05 mg/g
Activity (Rattus norvegicus [12]): 2.7 nmol/mg/h
Activity (Rattus norvegicus [13]): 5.01%
Activity (Rattus norvegicus [14]): 14.32 g
Activity (Rattus norvegicus [15]): 29.2 mg
Activity (Rattus norvegicus [16]): 7.91 nmol/mg/min
Activity (Rattus norvegicus [17]): 0.169 nmol
Activity (Rattus norvegicus [18]): 0.806 nmol
Activity (Rattus norvegicus [19]): 308.3 nmol/mg/min
Activity (Rattus norvegicus [20]): 93.2 mg/dL
Activity (Rattus norvegicus [21]): 22.3 mg/dL

O=C1OCCC12Cc1cc(Cl)ccc1O2 (stereo not drawn)
Activity (Rattus norvegicus [22]): 10.02 mg/g
Activity (Rattus norvegicus [23]): 7.1 nmol/mg/h
Activity (Rattus norvegicus [24]): 4.18%
Activity (Rattus norvegicus [25]): 13.16 g
Activity (Rattus norvegicus [26]): 27.8 mg
Activity (Rattus norvegicus [27]): 9.8 nmol/mg/min
Activity (Rattus norvegicus [28]): 0.173 nmol
Activity (Rattus norvegicus [29]): 0.55 nmol
Activity (Rattus norvegicus [30]): 58.6 mg/dL
Activity (Rattus norvegicus [31]): 66.5 mg/dL
Activity (Rattus norvegicus [32]): 3.18 mg/g
Activity (Rattus norvegicus [33]): 3.17 mg/g
Activity (Rattus norvegicus [34]): 45 nmol/mg/h
Activity (Rattus norvegicus [35]): 4.5%
Activity (Rattus norvegicus [36]): 7.87 g
Activity (Rattus norvegicus [37]): 27.3 mg
metabolised at 5 min [38]: > 90%
degraded at 1 h [39]: < 20%
Activity (Rattus norvegicus [6]): 142 mg/dL
Activity (Rattus norvegicus [40]): 91.8 mg/dL
Activity (Rattus norvegicus [7]): 67 mg/dL
Activity (Rattus norvegicus [41]): 18.5 mg/dL
Activity (Rattus norvegicus [8]): 103 mg/dL
Activity (Rattus norvegicus [9]): 121.5 mg/dL
Activity (Rattus norvegicus [42]): 2.32 mg/g
Activity (Rattus norvegicus [43]): 131 mg/dL
Activity (Rattus norvegicus [44]): 20.6 mg/dL
